Measured values reported in ChEMBL document CHEMBL1828531, “Pyrazol-3-propanoic acid derivatives as novel inhibitors of leukotriene biosynthesis in human neutrophils” (Eur J Med Chem, 2011).

Key:
[1] = Inhibition of mPGES1-mediated PGE2 production in IL1-beta stimulated human A549 cells after 15 mins; assay type: cell-based; conditions: A549, 0.25 h
In short: (§1)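 Microsomes from IL-1β (1 ng/ml, 72 h) stimulated A549 cells, diluted in 0.1 M potassium phosphate pH 7.4 with 2.5 mM glutathione. Compound or 1% DMSO added, 15 min at 4 °C. Started with 20 µM PGH2 (final), 1 min at 4 °C. Stopped with FeCl2/citric acid containing 11β-PGE2 internal standard. PGE2 by RP-C18 solid-phase extraction and peak integration.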

[2] = molecular target: T1, Polyunsaturated fatty acid 5-lipoxygenase (Homo sapiens, UniProt P09917); assay: Inhibition of 5-Lipoxygenase in arachidonic acid-stimulated human neutrophils after 15 mins by HPLC analysis in presence of A23187
T1 sequence (P09917 whole entry): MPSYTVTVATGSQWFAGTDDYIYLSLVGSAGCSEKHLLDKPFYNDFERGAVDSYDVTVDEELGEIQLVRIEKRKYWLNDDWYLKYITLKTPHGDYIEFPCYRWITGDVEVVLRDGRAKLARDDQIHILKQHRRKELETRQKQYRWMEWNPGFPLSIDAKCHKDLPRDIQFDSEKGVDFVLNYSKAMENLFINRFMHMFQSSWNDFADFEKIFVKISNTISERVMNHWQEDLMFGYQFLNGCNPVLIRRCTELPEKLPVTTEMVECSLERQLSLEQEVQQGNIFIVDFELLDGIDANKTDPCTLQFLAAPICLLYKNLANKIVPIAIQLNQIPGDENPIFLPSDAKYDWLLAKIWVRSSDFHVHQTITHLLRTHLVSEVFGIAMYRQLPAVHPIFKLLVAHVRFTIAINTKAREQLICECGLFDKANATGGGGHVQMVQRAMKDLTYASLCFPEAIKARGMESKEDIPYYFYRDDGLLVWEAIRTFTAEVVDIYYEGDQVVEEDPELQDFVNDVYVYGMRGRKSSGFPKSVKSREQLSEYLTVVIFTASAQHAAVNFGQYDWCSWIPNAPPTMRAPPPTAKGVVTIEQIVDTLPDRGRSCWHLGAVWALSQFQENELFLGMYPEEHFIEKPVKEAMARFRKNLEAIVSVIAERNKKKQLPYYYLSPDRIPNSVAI
In short: (§2)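 Human neutrophils, 5 × 10^6/mL in PBS/glucose/1 mM CaCl2, preincubated 15 min at RT, then 2.5 µM A23187 plus 20 µM AA for 10 min at 37 °C. Methanol stop, PGB1 internal standard, HPLC of LTB4, its all-trans isomers and 5-H(p)ETE. Residual % versus 0.3% DMSO vehicle, mean ± SEM, n = 3–5. IC50 by linear interpolation from 4–5 concentrations.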

[3] = molecular target: T2, Polyunsaturated fatty acid lipoxygenase ALOX12 (Homo sapiens) (UniProt P18054); assay: Inhibition of 12-Lipoxygenase-mediated 12-HETE in human neutrophil assessed as residual activity at 30 uM after 15 mins by HPLC analysis
T2 sequence (whole entry): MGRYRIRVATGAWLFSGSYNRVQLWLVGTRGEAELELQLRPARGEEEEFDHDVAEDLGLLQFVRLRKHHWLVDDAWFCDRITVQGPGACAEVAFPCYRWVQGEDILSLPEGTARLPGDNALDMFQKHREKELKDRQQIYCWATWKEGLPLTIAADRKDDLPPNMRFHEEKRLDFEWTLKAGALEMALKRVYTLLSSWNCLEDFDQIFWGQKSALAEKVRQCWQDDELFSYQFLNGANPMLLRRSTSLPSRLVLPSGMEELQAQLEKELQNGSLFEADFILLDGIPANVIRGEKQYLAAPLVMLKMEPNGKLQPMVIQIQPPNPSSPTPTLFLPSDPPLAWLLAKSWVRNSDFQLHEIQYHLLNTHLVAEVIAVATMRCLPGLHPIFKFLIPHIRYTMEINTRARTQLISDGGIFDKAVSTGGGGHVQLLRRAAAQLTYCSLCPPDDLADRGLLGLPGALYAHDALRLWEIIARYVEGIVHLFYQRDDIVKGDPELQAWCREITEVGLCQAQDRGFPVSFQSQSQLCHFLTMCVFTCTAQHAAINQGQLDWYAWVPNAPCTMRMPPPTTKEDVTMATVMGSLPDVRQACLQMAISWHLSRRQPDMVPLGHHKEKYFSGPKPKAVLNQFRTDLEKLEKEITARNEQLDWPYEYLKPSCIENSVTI
In short: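 Freshly isolated human blood neutrophils, 5 × 10^6/mL in PBS pH 7.4 with 1 mg/mL glucose and 1 mM CaCl2, preincubated with compound 15 min at RT. Stimulated with 2.5 µM A23187 plus 20 µM AA for 10 min at 37 °C. Stopped with methanol/HCl, PGB1 internal standard. 12-HETE or 15-HETE measured by HPLC. Residual activity tested at 30 µM.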

[4] = system: A549; assay: Inhibition of mPGES1-mediated PGE2 production in IL1-beta stimulated human A549 cells assessed as residual activity at 10 uM after 15 mins; assay type: cell-based; in short: as §1
[5] = molecular target: T3, Polyunsaturated fatty acid 5-lipoxygenase (Homo sapiens) (UniProt P09917); assay: Inhibition of recombinant human 5-Lipoxygenase expressed in Escherichia coli lysate assessed as residual activity using arachidonic acid as substrate at 10 uM after 10 mins by HPLC analysis
T3 sequence (whole entry): T1 sequence (P09917 whole entry)
In short: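 Human 5-LO expressed at 30 °C in E. coli MV1190 (pT3-5LO); lysate 40,000 g supernatant in PBS pH 7.4 with 1 mM EDTA. Preincubated with compound 10 min at 4 °C, warmed 30 s at 37 °C. Started with 2 mM CaCl2 plus 20 µM AA, 10 min at 37 °C. Methanol stop, HPLC. Residual % versus 0.3% DMSO vehicle, n = 3–5.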

[6] = molecular target: Prostaglandin G/H synthase 1 (Homo sapiens, UniProt P23219); assay: Inhibition of COX1-mediated 12-HHT production in human platelet after 5 mins by HPLC analysis
Sequence of Prostaglandin G/H synthase 1 (P23219 whole entry): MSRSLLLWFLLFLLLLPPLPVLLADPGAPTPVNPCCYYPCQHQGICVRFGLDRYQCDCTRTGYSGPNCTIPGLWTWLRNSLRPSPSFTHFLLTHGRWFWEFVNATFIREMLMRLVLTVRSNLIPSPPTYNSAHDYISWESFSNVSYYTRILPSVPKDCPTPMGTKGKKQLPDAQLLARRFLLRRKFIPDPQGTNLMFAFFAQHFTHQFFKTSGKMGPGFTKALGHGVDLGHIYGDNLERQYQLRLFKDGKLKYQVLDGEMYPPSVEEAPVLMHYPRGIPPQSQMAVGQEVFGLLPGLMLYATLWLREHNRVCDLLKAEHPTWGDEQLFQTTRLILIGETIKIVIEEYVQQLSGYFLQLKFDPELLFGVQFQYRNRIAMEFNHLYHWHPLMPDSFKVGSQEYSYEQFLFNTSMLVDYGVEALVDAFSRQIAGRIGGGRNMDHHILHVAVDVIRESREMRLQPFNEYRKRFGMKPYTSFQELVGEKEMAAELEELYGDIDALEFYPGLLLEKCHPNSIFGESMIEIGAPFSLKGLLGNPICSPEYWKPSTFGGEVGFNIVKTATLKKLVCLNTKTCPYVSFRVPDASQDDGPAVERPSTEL
In short: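 Washed human platelets, 10^8/mL in PBS with 1 mM CaCl2, preincubated with compound 4 min at 4 °C then 1 min at 37 °C. 5 µM AA added for 5 min at 37 °C. Methanol/HCl stop, PGB1 added, 12-HHT by HPLC. Residual activity at 10 µM. IC50 by interpolation from 4–5 concentrations.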

[7] = molecular target: T3, Polyunsaturated fatty acid 5-lipoxygenase (Homo sapiens); assay: Inhibition of 5-Lipoxygenase in arachidonic acid-stimulated human neutrophils assessed as residual activity at 10 uM after 15 mins by HPLC analysis in presence of A23187; in short: as §2

| SMILES | IC50 [1] [µM] | IC50 [2] [µM] | Activity [3] [%] | Activity [5] [%] | IC50 [6] [µM] | Activity [7] [%] | Activity [4] [%] |
| --- | --- | --- | --- | --- | --- | --- | --- |
| CCOC(=O)C1CCN(C(=O)CCc2cc(-c3ccc(C)cc3)n(-c3ccc4ccccc4n3)n2)CC1 | > 10 | 4 | 91.9 | 55.9 | 0.9 | 25.8 | 84 |
| Cc1ccc(-c2cc(CCC(=O)N3CCN(Cc4ccc(C(C)(C)C)cc4)CC3)nn2-c2ccccc2)cc1 | > 10 | 2.7 | 118 | 62.9 | 2.5 | 13.5 | 84.6 |
| Cc1ccc(-c2cc(CCC(=O)Oc3ccc(C(C)C)cc3)nn2-c2ccc(Cl)nn2)cc1 | > 10 | 8 | 77.1 | 83.4 | > 10 | 46.4 | 91.4 |
| CCOC(=O)C1CCN(C(=O)CCc2cc(-c3ccc(C(F)(F)F)cc3)n(-c3ccc(Cl)nn3)n2)CC1 | > 10 | 15 | 90.4 | 84 | > 10 | 62 | 103 |

Further lines, with some results ahead:

| IC50 [1] [µM] | IC50 [2] [µM] | Activity [3] [%] | Activity [5] [%] | IC50 [6] [µM] | Activity [7] [%] | SMILES | Activity [4] [%] |
| --- | --- | --- | --- | --- | --- | --- | --- |
| > 10 | 2.4 | 98 | 79.5 | > 10 | 6.7 | CCOC(=O)C1CCN(C(=O)CCc2cc(-c3ccc(C)cc3)n(-c3ccccc3)n2)CC1 | 82.6 |
| > 10 | 3.5 | 111 | 115 | 0.041 | 16.4 | Cc1ccc(-c2cc(CCC(=O)N3CCN(Cc4ccc(C(C)(C)C)cc4)CC3)nn2-c2ccc3ccccc3n2)cc1 | 75 |
| > 10 | > 10 | 67.8 | 86.1 | 0.014 | 65.4 | Cc1ccc(-c2cc(CCC(=O)Oc3ccc(C(C)C)cc3)nn2-c2ccc3ccccc3n2)cc1 | 88 |
| > 10 | 1.6 | 103 | 103 | > 10 | 23.4 | CC(C)(C)c1ccc(CN2CCN(C(=O)CCc3cc(-c4ccc(F)cc4)n(-c4ccc(Cl)nn4)n3)CC2)cc1 | 75.6 |
| > 10 | 2 | 67.2 | 92.6 | 0.3 | 20.4 | Cc1ccc(-c2cc(CCC(=O)Oc3ccc(C(C)C)cc3)nn2-c2ccccc2)cc1 | 108 |
